Data from PubChem BioAssay AID623915 (Johns Hopkins Ion Channel Center, 2012).
Where “and” joins values, the source holds several entries; their conditions need not be identical. Equal values may be shown once. Calls of active or inactive are those of the source.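 How the source made its calls: active means more than 50% block of the TASK1 potassium channel current at 10 µM; inactive means the rest.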

molecular target: Potassium channel subfamily K member 3 (Rattus norvegicus) (UniProt O54912); experiment: TASK1 (KCNK3) current inhibitors, SAR follow-up, selectivity assay for KCNK9 inhibitor project, automated electrophysiology, QPatch, CHO cells (AID 623915); details: QPatch whole-cell current inhibition
Procedure, shortened: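 Material: CHO cells with tetracycline-inducible rat TASK1 (KCNK3) channel | Buffer or medium: 140 mM K+ external solution, pH 7.40 | Dosing: Cumulative concentration series, one cell per dose-response | Schedule: 5 min per concentration | Technique: Automated whole-cell voltage clamp, ramp protocol, current at -30 mV | Controls: Full block by 2 mM Ba2+ at pH 5.8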

Potassium channel subfamily K member 3 (Rattus norvegicus), sequence (O54912 whole entry, looked up): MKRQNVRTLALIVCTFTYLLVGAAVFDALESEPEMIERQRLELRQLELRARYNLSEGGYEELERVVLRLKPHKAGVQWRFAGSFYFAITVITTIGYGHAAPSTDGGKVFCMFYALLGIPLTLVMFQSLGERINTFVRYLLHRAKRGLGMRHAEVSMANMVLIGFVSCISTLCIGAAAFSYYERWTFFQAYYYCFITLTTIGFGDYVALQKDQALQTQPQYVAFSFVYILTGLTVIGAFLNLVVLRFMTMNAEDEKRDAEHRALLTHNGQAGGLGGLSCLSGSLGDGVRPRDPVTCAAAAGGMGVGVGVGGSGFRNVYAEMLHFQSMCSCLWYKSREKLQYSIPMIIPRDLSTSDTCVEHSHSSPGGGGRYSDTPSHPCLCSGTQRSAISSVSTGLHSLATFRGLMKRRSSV

IC50	outcome	SMILES
1850 nM		CC(C1CC2CCC1C2)n1c(-c2ccco2)nn(CCc2ccncc2)c1=S (stereo unspecified)
	inactive	C[C@H]([C@@H]1CC2CC[C@H]1C2)n1c(-c2ccsc2)n[nH]c1=S
6430 nM		C[C@H](C1CCCCC1)n1c(-c2ccsc2)n[nH]c1=S
3200 nM		C[C@@H]([C@@H]1CC2CC[C@H]1C2)n1c(-c2ccco2)n[nH]c1=S
1960 nM and 6430 nM		C[C@@H]([C@@H]1CC2CC[C@H]1C2)n1c(-c2ccsc2)n[nH]c1=S
820 nM		CC(C1CC2CCC1C2)n1c(-c2ccco2)n[nH]c1=S (stereo unspecified)
